The results in this text go back to ChEMBL document CHEMBL1136609, “An adjustable release rate linking strategy for cytotoxin-peptide conjugates” (Bioorg Med Chem Lett, 2003).

Series [1] is described as follows: Half-life in rat serum. The format is ADME, organism-based. The gist of the method: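 Compounds incubated at 37°C in fresh rat serum; aliquots removed at several time points and analysed by HPLC to estimate half-life.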
Series [2] is filed under the species Rattus norvegicus. In words: Inhibitory activity against GHRH-stimulated GH release from monolayer cultures of rat pituitary cells. It is filed as functional, cell-based. The conditions noted are these: Pituitary gland cell. The gist of the method:
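Monolayer cultures of rat pituitary cells stimulated with GHRH; agonist potency measured as inhibition of GH release, expressed as IC50.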

The target of a further series is Somatostatin receptor. In words: Cytotoxic activity against human neuroblastoma IMR32 cells which over-express somatostatin receptors. It is filed as functional, cell-based. The conditions noted are these: imr-32. The gist of the method:
(§1)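 Human neuroblastoma IMR-32 cells (somatostatin receptor/SSTR2 over-expressing) exposed to a range of compound concentrations for 3 days, in quadruplicate; viability read by MTT assay; IC50 taken from dose-response curves.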

The next series deals with IMR-32. In words: Cytotoxic activity against human neuroblastoma IMR32 cells. It is filed as functional, cell-based. The gist of the method:
as §1

The nature of series [3]: Half-life in phosphate buffer. The format is ADME. The gist of the method:
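Incubated in 0.1 M phosphate buffer at 37°C; aliquots taken at various time points and analysed by HPLC to give half-life. The experiment ran for 50 h.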

The species named for series [4] is Rattus norvegicus. The experiment in a line: Inhibitory activity against GHRH-stimulated GH release from monolayer cultures of rat pituitary cells; na is not active. The format is functional, cell-based. The conditions noted are these: pituitary gland cell.

pIC50: −log10 of the molar value.

The term half-life denotes the time needed for the level to fall by half in the phase considered. Higher therefore signals slow loss. As usually defined, the pIC50 is the negative decadic logarithm of the IC50, by convention in mol/L. Higher therefore signals a low IC50. By IC50 is commonly meant the concentration that inhibits the measured activity by half. Read a low IC50 as higher potency. On to `CCCC[C@H](NC(=O)[C@@H](CO)NC(=O)CN(CCN(C)C)C(=O)O[C@]1(CC)C(=O)OCc2c1cc1n(c2=O)Cc2cc3ccccc3nc2-1)C(=O)N[C@H](Cc1ccc(O)cc1)C(=O)N[C@H](CO)C(=O)N[C@@H]1CSSC[C@H](C(=O)N[C@H](C(N)=O)[C@@H](C)O)NC(=O)[C@H]([C@@H](C)O)NC(=O)[C@H](CCCN)NC(=O)[C@@H](Cc2c[nH]c3ccccc23)NC(=O)[C@H](Cc2ccccc2)NC1=O`, for which the half-life in series [1] was 59 h. Also, in the series listed under Rattus norvegicus [2], the pIC50 was 9.52. Also, on Somatostatin receptor, the IC50 turned out to be 571 nM.

In series [1], `CCCC[C@H](NC(=O)[C@@H](CO)NC(=O)CN(CCN)C(=O)O[C@]1(CC)C(=O)OCc2c1cc1n(c2=O)Cc2cc3ccccc3nc2-1)C(=O)N[C@H](Cc1ccc(O)cc1)C(=O)N[C@H](CO)C(=O)N[C@@H]1CSSC[C@H](C(=O)N[C@H](C(N)=O)[C@@H](C)O)NC(=O)[C@H]([C@@H](C)O)NC(=O)[C@H](CCCN)NC(=O)[C@@H](Cc2c[nH]c3ccccc23)NC(=O)[C@H](Cc2ccccc2)NC1=O` gave a half-life of 106 h. The pIC50 with IMR-32 is 6.43; in the series filed under Rattus norvegicus [2], 9.49.

For the compound `CCCC[C@H](NC(=O)[C@@H](CO)NC(=O)CN(CCO)C(=O)O[C@]1(CC)C(=O)OCc2c1cc1n(c2=O)Cc2cc3ccccc3nc2-1)C(=O)N[C@H](Cc1ccc(O)cc1)C(=O)N[C@H](CO)C(=O)N[C@@H]1CSSC[C@H](C(=O)N[C@H](C(N)=O)[C@@H](C)O)NC(=O)[C@H]([C@@H](C)O)NC(=O)[C@H](CCCN)NC(=O)[C@@H](Cc2c[nH]c3ccccc23)NC(=O)[C@H](Cc2ccccc2)NC1=O`, in the series listed under Rattus norvegicus [2], the pIC50 is 9.31. In addition, at Somatostatin receptor, the IC50 was more than 1000 nM.

Take `CCCC[C@H](NC(=O)[C@@H](CO)NC(=O)CN(CCNC)C(=O)O[C@]1(CC)C(=O)OCc2c1cc1n(c2=O)Cc2cc3ccccc3nc2-1)C(=O)N[C@H](Cc1ccc(O)cc1)C(=O)N[C@H](CO)C(=O)N[C@@H]1CSSC[C@H](C(=O)N[C@H](C(N)=O)[C@@H](C)O)NC(=O)[C@H]([C@@H](C)O)NC(=O)[C@H](CCCN)NC(=O)[C@@H](Cc2c[nH]c3ccccc23)NC(=O)[C@H](Cc2ccccc2)NC1=O`: the values for the half-life in series [1] and in series [3] were 18 h and 123 h, respectively. Besides, the pIC50 in the series filed under Rattus norvegicus [2] is 9.57. The compound further showed an IC50 at Somatostatin receptor of 54.2 nM.

For `CC[C@@]1(O)C(=O)OCc2c1cc1n(c2=O)Cc2cc3ccccc3nc2-1` [CAMPTOTHECIN], the IC50 entry is recorded as “Not Active” in the series listed under Rattus norvegicus [4] and 2.21 nM at Somatostatin receptor.

The compound `CCCC[C@H](NC(=O)[C@@H](CO)NC(=O)CN(CCCN)C(=O)O[C@]1(CC)C(=O)OCc2c1cc1n(c2=O)Cc2cc3ccccc3nc2-1)C(=O)N[C@H](Cc1ccc(O)cc1)C(=O)N[C@H](CO)C(=O)N[C@@H]1CSSC[C@H](C(=O)N[C@H](C(N)=O)[C@@H](C)O)NC(=O)[C@H]([C@@H](C)O)NC(=O)[C@H](CCCN)NC(=O)[C@@H](Cc2c[nH]c3ccccc23)NC(=O)[C@H](Cc2ccccc2)NC1=O` showed a half-life in series [1] of 72 h. In the series filed under Rattus norvegicus [2], this compound gave a pIC50 of 9.59. At Somatostatin receptor, the half-inhibitory concentration (IC50) is more than 1000 nM.

Consider `CCCC[C@H](NC(=O)[C@@H](CO)NC(=O)CN(CCN)C(=O)Oc1cc(/C=C\c2cc(OC)c(OC)c(OC)c2)ccc1OC)C(=O)N[C@H](Cc1ccc(O)cc1)C(=O)N[C@H](CO)C(=O)N[C@@H]1CSSC[C@H](C(=O)N[C@H](C(N)=O)[C@@H](C)O)NC(=O)[C@H]([C@@H](C)O)NC(=O)[C@H](CCCN)NC(=O)[C@@H](Cc2c[nH]c3ccccc23)NC(=O)[C@H](Cc2ccccc2)NC1=O`, for which the results for the half-life in series [1] and in series [3] were 4 h and 31 h, respectively. This compound had a pIC50 in the series filed under Rattus norvegicus [2] of 9.51. Further, the IC50 against Somatostatin receptor is 2.79 nM.
